Data reported in publication PMC4591930 (Angewandte Chemie (International ed. in English), 2015).
Blank lines part the entries; values can stand above or below the compound they belong to. Where a SMILES comes first, the peptide text is derived from it. [ ]: non-standard residue; d: D form. The star is where a group is joined. FITC = O=C1OC2(c3ccc(O)cc3Oc3cc(O)ccc32)c2ccc(NC(=S)*)cc21; Phe(4-F) = N[C@@H](Cc1ccc(F)cc1)C(=O)O; d2Nal = N[C@H](Cc1ccc2ccccc2c1)C(=O)O; dNle = CCCC[C@@H](N)C(=O)O

Assays:
[1] = test system: phosphorylation of Akt at Thr308; assay: EGF-stimulated Akt Thr308 phosphorylation in H1299 cells; format: cell-based, human
Outline: (§1)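 H1299 cells exposed to a range of test compound concentrations for 10 min, then stimulated with EGF (50 ng/ml) for 5 min before lysis. Phospho-Akt (Thr308) and phospho-MEK detected by immunoblot, with total Akt and MEK blotted alongside.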

[2] = test system: phosphorylation of MEK; assay: EGF-stimulated MEK phosphorylation in H1299 cells; format: cell-based, human
Outline: as §1

[3] = test system: lung cancer cells; assay: Cell permeability of hits; format: cell-based, human; conditions: qualitative
Outline: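 A549 lung cancer cells given 5 μM FITC-labelled test compound for 30 min. Uptake viewed live by confocal microscopy with DRAQ5 nuclear counterstain. Total cell-associated fluorescence measured by flow cytometry against untreated control cells.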

[4] = test system: H1299 cells; assay: Annexin-FITC / propidium iodide flow cytometry of treated H1299 cells; format: cell-based, human; conditions: 10 μM, 3 h
[5] = target: Ras-Raf interaction (Homo sapiens, UniProt P01116, G12V); assay: Homogeneous time-resolved fluorescence; format: binding; conditions: Gln-8 replaced with L- or D-arginine, versus 9A1-4
Ras-Raf interaction, sequence (P01116 1-188 isoform P01116-2 G12V): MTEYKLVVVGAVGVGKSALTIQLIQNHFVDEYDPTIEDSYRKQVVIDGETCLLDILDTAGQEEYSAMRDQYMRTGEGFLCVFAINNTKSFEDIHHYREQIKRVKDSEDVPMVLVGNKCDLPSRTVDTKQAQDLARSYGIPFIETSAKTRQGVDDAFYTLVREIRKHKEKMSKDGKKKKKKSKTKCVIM

[6] = test system: caspase-3 activity; assay: Caspase-3 activity in H1299 cells; format: cell-based, human; conditions: 10 μM, 3 h
[7] = test system: Ras-B-Raf interaction; assay: Ras-B-Raf co-immunoprecipitation in H358 cells; format: cell-based, human; conditions: anti-Ras precipitation, anti-B-Raf immunoblot
Outline: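 H358 lung cancer cells treated with increasing test compound concentrations. Lysates immunoprecipitated with anti-Ras antibody and co-precipitated B-Raf detected by anti-B-Raf immunoblot. Whole-cell lysate blotted alongside.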

[8] = target: K-Ras (Homo sapiens, UniProt P01116, G12V); assay: Fluorescence anisotropy; format: binding; conditions: fluorescence anisotropy in solution
K-Ras, sequence (P01116 1-188 isoform P01116-2 G12V): as above

[9] = test system: lung cancer cells; assay: Anti-proliferative activity against lung cancer cells; format: cell-based, human; conditions: qualitative
[10] = target: panel of five arbitrarily selected control proteins; assay: FA binding to control proteins
[11] = test system: A549 lung cancer cells; assay: Flow cytometry of cellular uptake of FITC-labeled peptides; format: cell-based, human; conditions: 5 μM, 30 min

SMILES: CCCC[C@H]1NC(=O)[C@H]([C@@H](C)O)NC(=O)[C@@H](C)NC(=O)[C@H](CCCNC(=N)N)NC(=O)[C@H](CCCNC(=N)N)NC(=O)[C@H](CCCNC(=N)N)NC(=O)[C@@H](Cc2ccc3ccccc3c2)NC(=O)[C@H](CCCNC(=N)N)NC(=O)[C@H](Cc2ccc(F)cc2)NC(=O)[C@H](Cc2c[nH]c3ccccc23)NC(=O)[C@H](CCC(N)=O)NC1=O [9A5] (cyclo(QW[Phe(4-F)]R[d2Nal]RRR[dA]T[dNle]))
concentration abolishing Akt Thr308 phosphorylation ([1]; H1299 cells): ≥ 12 µM
exposure time at which dephosphorylation of Akt was largely complete ([1]; time-course experiment): 10 min
concentration abolishing MEK phosphorylation ([2]; H1299 cells): ≥ 12 µM
exposure time at which dephosphorylation of MEK was largely complete ([2]; time-course experiment): 10 min
cell permeability [3]: improved cell permeability
annexin-FITC and propidium iodide staining [4]: positive
fold higher affinity for K-Ras [5]: ~ 4 fold
fold increase in caspase-3 activity [6]: 2.3 fold
inhibition of Ras-B-Raf interaction in cells [7]: dose-dependently inhibited

cell permeability [3]: improved cell permeability
fold higher affinity for K-Ras [5]: ~ 4 fold
SMILES: CCCC[C@H]1NC(=O)[C@H]([C@@H](C)O)NC(=O)[C@@H](C)NC(=O)[C@@H](CCCNC(=N)N)NC(=O)[C@H](CCCNC(=N)N)NC(=O)[C@H](CCCNC(=N)N)NC(=O)[C@@H](Cc2ccc3ccccc3c2)NC(=O)[C@H](CCCNC(=N)N)NC(=O)[C@H](Cc2ccc(F)cc2)NC(=O)[C@H](Cc2c[nH]c3ccccc23)NC(=O)[C@H](CCC(N)=O)NC1=O [9A6] (cyclo(QW[Phe(4-F)]R[d2Nal]RR[dR][dA]T[dNle]))

cell permeability [3]: cell permeable
binding to K-Ras [8]: strong binding
SMILES: CCCC[C@H]1NC(=O)[C@H]([C@@H](C)O)NC(=O)[C@@H](C)NC(=O)[C@H](CCC(N)=O)NC(=O)[C@H](CCCNC(=N)N)NC(=O)[C@H](CCCNC(=N)N)NC(=O)[C@@H](Cc2ccc3ccccc3c2)NC(=O)[C@H](CCCNC(=N)N)NC(=O)[C@H](Cc2ccc(F)cc2)NC(=O)[C@H](Cc2c[nH]c3ccccc23)NC(=O)[C@@H](CO)NC1=O [9A] (cyclo([dS]W[Phe(4-F)]R[d2Nal]RRQ[dA]T[dNle]))
anti-proliferative activity [9]: weak anti-proliferative activity

SMILES: CCCC[C@H]1NC(=O)[C@H]([C@@H](C)O)NC(=O)[C@@H](C)NC(=O)[C@H](CCCNC(=N)N)NC(=O)[C@H](CCCNC(=N)N)NC(=O)[C@H](CCCCNC(=S)Nc2ccc3c(c2)C(=O)OC32c3ccc(O)cc3Oc3cc(O)ccc32)NC(=O)[C@@H](Cc2ccc3ccccc3c2)NC(=O)[C@H](CCCNC(=N)N)NC(=O)[C@H](Cc2ccc(F)cc2)NC(=O)[C@H](Cc2c[nH]c3ccccc23)NC(=O)[C@H](CCC(N)=O)NC1=O [FITC-9A5] (cyclo(QW[Phe(4-F)]R[d2Nal]K(FITC)RR[dA]T[dNle]))
Kd [10]: ≥ 30 µM
fold more efficient cell entry than FITC-9A54 [11]: ~ 5 fold
